Reference: publication PMC10546156 (Journal for Immunotherapy of Cancer, 2023)

System: HLA-typed donor PBMC, CD8 T cells
Assay: Immunogenicity assessment: tetramer/dextramer staining of donor T cells
Type: cell-based, human
Details: two C*07:01 healthy donor buffy coats, prior to or after sequential dextramer enrichment
Summary of the method: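 Dextramers were assembled from UV-exchange MHC monomers. 1–3×10^8 PBMC were treated with 50 nM dasatinib plus FcR block (30 min, 37°C), then with 10 µg/mL dextramer pool (1 h, 4°C), and bead-enriched sequentially over two columns. Enriched cells were either surface-stained for flow cytometry with the whole sample acquired, or expanded 10–14 days (irradiated allogeneic feeders, anti-CD3/28, IL-2 300 IU/mL, IL-7/IL-15 5 ng/mL) before re-enrichment.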

Substance | C*07:01 PP-CTL responses by dextramer pool
_FRRS(ph)PTKSSL_ [pRBM14] | could not detect responses
_HRYS(ph)TPHAF_ [pRAF1] | could not detect responses
_KRAS(ph)FAKSV_ [pWNK] | could not detect responses
_KRAS(ph)GQAFEL_ [pSTMN] | could not detect responses
_RRFS(ph)GTAVY_ [pZNF518A] | could not detect responses
_RRPS(ph)LLSEF_ [pNCOR] | could not detect responses
_RRYS(ph)DPPTY_ [pMYO9B] | could not detect responses
